Measurements reported in ChEMBL document CHEMBL4392836, “Second-generation aryl isonitrile compounds targeting multidrug-resistant Staphylococcus aureus” (Bioorg Med Chem, 2019).
Converted amounts (≈) assume the structure as drawn.

Columns and labels:
Staphylococcus aureus [1] = experiment: Antibacterial activity against methicillin-resistant Staphylococcus aureus NRS123 USA400 after 18 to 24 hrs by broth microdilution assay; format: functional
In short: (§1)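 CLSI broth microdilution with modifications. Bacteria cultured in TSB and exposed to compounds or control antibiotics in triplicate. Plates incubated aerobically at 37 °C for 18–24 h. MIC is the lowest concentration preventing visible growth.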

Klebsiella pneumoniae [2] = experiment: Antibacterial activity against Klebsiella pneumoniae ATCC BAA-1705 after 18 to 24 hrs in presence of colistin by broth microdilution assay; format: functional
In short: (§2)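 To permeabilize the outer membrane, CLSI broth microdilution in TSB (triplicate) was run with subinhibitory colistin: ¼ × MIC for A. baumannii, E. cloacae and E. coli strains, and P. aeruginosa; ½ × MIC for K. pneumoniae. Plates incubated aerobically at 37 °C for 18–24 h. MIC taken as the lowest concentration with no visible growth.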

Klebsiella pneumoniae [3] = experiment: Antibacterial activity against Klebsiella pneumoniae ATCC BAA-1705 after 18 to 24 hrs by broth microdilution assay; format: functional
In short: (§3)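 Broth microdilution MIC per CLSI guidelines with modifications. Bacteria grown in TSB and exposed to compounds or control antibiotics in triplicate. Plates incubated aerobically at 37 °C for 18–24 h. MIC taken as the lowest concentration with no visible growth.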

Escherichia coli [4] = experiment: Antibacterial activity against Escherichia coli BW25113 after 18 to 24 hrs in presence of colistin by broth microdilution method; format: functional; in short: as §2
Enterobacter cloacae [5] = experiment: Antibacterial activity against Enterobacter cloacae BAA1134 after 18 to 24 hrs in presence of colistin by broth microdilution assay; format: functional; in short: as §2
Escherichia coli [6] = experiment: Antibacterial activity against AcrAB-TolC deficient Escherichia coli […] after 18 to 24 hrs in presence of colistin by broth microdilution method; format: functional; in short: as §2
Acinetobacter baumannii [7] = experiment: Antibacterial activity against Acinetobacter baumannii BAA1605 after 18 to 24 hrs by broth microdilution assay; format: functional; in short: as §3
Pseudomonas aeruginosa [8] = experiment: Antibacterial activity against Pseudomonas aeruginosa ATCC 15442 after 18 to 24 hrs by broth microdilution assay; format: functional; in short: as §3
Enterobacter cloacae [9] = experiment: Antibacterial activity against Enterobacter cloacae BAA1134 after 18 to 24 hrs by broth microdilution assay; format: functional; in short: as §3
Escherichia coli [10] = experiment: Antibacterial activity against AcrAB-TolC deficient Escherichia coli […] after 18 to 24 hrs in absence of colistin by broth microdilution method; format: functional; in short: as §3
Acinetobacter baumannii [11] = experiment: Antibacterial activity against Acinetobacter baumannii BAA1605 after 18 to 24 hrs in presence of colistin by broth microdilution assay; format: functional; in short: as §2
Escherichia coli [12] = experiment: Antibacterial activity against Escherichia coli BW25113 after 18 to 24 hrs in absence of colistin by broth microdilution method; format: functional; in short: as §3
Pseudomonas aeruginosa [13] = experiment: Antibacterial activity against Pseudomonas aeruginosa ATCC 15442 after 18 to 24 hrs in presence of colistin by broth microdilution assay; format: functional; in short: as §2
[14] = Toxicity in wounded skin area of Balb/c mouse infected with methicillin-resistant Staphylococcus aureus USA300 at 2% administered topically twice daily for 5 consecutive days measured 4 times daily during compound dosing; conditions: in vivo, topical_or_ocular
In short: (§4)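 Female Balb/c mice with intradermal MRSA USA300 abscesses were treated topically twice daily for 5 days with a 2% suspension in petroleum jelly, alongside a vehicle group. Mice were checked at least four times daily during infection and treatment for adverse reactions. Wounds were examined for inflammation and toxicity.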

Mus musculus = experiment: Induction of inflammation in wounded skin area of Balb/c mouse infected with methicillin-resistant Staphylococcus aureus USA300 at 2% administered topically twice daily for 5 consecutive days measured 4 times daily during compound dosing; format: organism-based; conditions: in vivo, topical_or_ocular; in short: as §4
Staphylococcus aureus [15] = experiment: Antibacterial activity against methicillin-resistant Staphylococcus aureus USA300 infected in Balb/c mouse assessed as reduction in bacterial burden in wounded skin area at 2% administered topically twice daily for 5 consecutive days measured 12 hrs post last dose relative to control; format: functional; design: scale not given: the % may be the effect or the level left
In short: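 Eight-week-old female Balb/c mice (n = 5 per group) received an intradermal injection of 40 μL of 1.32 × 10⁹ CFU/mL MRSA USA300. From abscess formation (~48 h), a 2% suspension in petroleum jelly was applied topically twice daily for 5 days, with a vehicle-only group. Mice were euthanized 12 h after the last dose. Wounds were homogenized in PBS, serially diluted and plated on mannitol salt agar (≥16 h, 37 °C). CFU reduction was calculated against vehicle.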

Staphylococcus aureus [16] = experiment: Antibacterial activity against methicillin-resistant Staphylococcus aureus NRS119 after 18 to 24 hrs by broth microdilution assay; format: functional; in short: as §1
Enterococcus faecium = experiment: Antibacterial activity against vancomycin-resistant Enterococcus faecium ATCC 700221 after 18 to 24 hrs by broth microdilution assay; format: functional
In short: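 Broth microdilution per CLSI with modifications. Cultured in BHI and exposed to compounds in triplicate. Incubated aerobically at 37 °C for 18–24 h. MIC read as the lowest concentration with no visible growth.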

Staphylococcus aureus [17] = experiment: Antibacterial activity against methicillin-resistant Staphylococcus aureus NRS385 USA500 after 18 to 24 hrs by broth microdilution assay; format: functional; in short: as §1
Staphylococcus aureus [18] = experiment: Antibacterial activity against vancomycin-resistant Staphylococcus aureus VRS11a after 18 to 24 hrs by broth microdilution assay; format: functional; in short: as §1
Staphylococcus aureus [19] = experiment: Antibacterial activity against vancomycin-resistant Staphylococcus aureus VRS10 after 18 to 24 hrs by broth microdilution assay; format: functional; in short: as §1
[20] = Clearance in human at 625 mg, iv; format: ADME; conditions: in vivo
Staphylococcus aureus [21] = experiment: Antibacterial activity against methicillin-sensitive Staphylococcus aureus NRS107 after 18 to 24 hrs by broth microdilution assay; format: functional; in short: as §1
[22] = Cmax in human at 625 mg, iv; format: ADME; design: dose 625 mg, route intravenous; conditions: in vivo
clinical = conditions: human, in vivo, iv, 625 mg
Streptococcus pneumoniae = experiment: Antibacterial activity against penicillin-resistant Streptococcus pneumoniae ATCC 700677 after 18 to 24 hrs by broth microdilution assay; format: functional
In short: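 CLSI broth microdilution with modifications. Bacteria exposed to compounds in triplicate and incubated at 37 °C with 5% CO₂ for 18–24 h. MIC is the lowest concentration preventing visible growth.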

[23] = system: Staphylococcus epidermidis; experiment: Antibacterial activity against methicillin-resistant Staphylococcus epidermidis NRS101 after 18 to 24 hrs by broth microdilution assay; format: functional; in short: as §1
Staphylococcus aureus [24] = experiment: Antibacterial activity against methicillin-resistant Staphylococcus aureus USA300 NRS384 after 18 to 24 hrs by broth microdilution assay; format: functional; in short: as §1
[25] = Tmax in human at 625 mg, po; format: ADME; conditions: in vivo
[26] = Tmax in human at 625 mg, iv; format: ADME; conditions: in vivo
[27] = Cmax in human at 625 mg, po; format: ADME; design: dose 625 mg, route oral; conditions: in vivo

## N#Cc1ccc(CCc2ccncc2)cc1
Staphylococcus aureus [1]
  MIC: 64 µM (≈ 13.3 µg/mL)

## N#Cc1ccc(CCc2cccc(C#N)c2)cc1
Staphylococcus aureus [1]
  MIC: 32 µM (≈ 7.43 µg/mL)

## N#Cc1ccc(/C=C/c2ccc(C(F)(F)F)cc2)cc1
Staphylococcus aureus [1]
  MIC: 32 µM (≈ 8.74 µg/mL)

## COc1ccc(/C=C/c2ccc(C#N)cc2)cc1
Staphylococcus aureus [1]
  MIC: 32 µM (≈ 7.53 µg/mL)

## N#Cc1ccc(CCc2ccccn2)cc1
Staphylococcus aureus [1]
  MIC: > 64 µM

## N#Cc1ccc(/C=C/c2ccccc2C#N)cc1
Staphylococcus aureus [1]
  MIC: 16 µM (≈ 3.68 µg/mL)

## N#Cc1ccc(CCc2ccccc2C#N)cc1
Staphylococcus aureus [1]
  MIC: > 64 µM

## N#Cc1ccc(CCC2CCNc3ccccc32)cc1 (stereo not given)
Staphylococcus aureus [1]
  MIC: 32 µM (≈ 8.4 µg/mL)

## CC[C@H]1OC(=O)[C@H](C)[C@@H](O[C@H]2C[C@@](C)(OC)[C@@H](O)[C@H](C)O2)[C@H](C)[C@@H](O[C@@H]2O[C@H](C)C[C@H](N(C)C)[C@H]2O)[C@](C)(O)C[C@@H](C)C(=O)[C@H](C)[C@@H](O)[C@]1(C)O [ERYTHROMYCIN]
Klebsiella pneumoniae [2]
  MIC: 16 µM
Klebsiella pneumoniae [3]
  MIC: > 64 µM
Escherichia coli [4]
  MIC: 1 µM
Enterobacter cloacae [5]
  MIC: 1 µM
Escherichia coli [6]
  MIC: 0.5 µM
Acinetobacter baumannii [7]
  MIC: 16 µM (≈ 11.7 µg/mL)
Pseudomonas aeruginosa [8]
  MIC: > 64 µM
Enterobacter cloacae [9]
  MIC: > 64 µM
Escherichia coli [10]
  MIC: 2 µM (≈ 1.47 µg/mL)
Acinetobacter baumannii [11]
  MIC: 4 µM
Escherichia coli [12]
  MIC: 64 µM (≈ 47 µg/mL)
Pseudomonas aeruginosa [13]
  MIC: 4 µM

## CC(=O)O[C@H]1C[C@@]2(C)[C@@H](C[C@@H](O)[C@H]3[C@@]4(C)CC[C@@H](O)[C@@H](C)[C@@H]4CC[C@@]32C)/C1=C(\CCC=C(C)C)C(=O)O [FUSIDIC ACID]
[14]
  Activity: Non-Toxic
Mus musculus
  Activity: Non-Toxic
Staphylococcus aureus [15]
  Activity: 77.78%

## CC(=O)NC[C@H]1CN(c2ccc(N3CCOCC3)c(F)c2)C(=O)O1 [LINEZOLID]
Klebsiella pneumoniae [2]
  MIC: > 64 µM
Klebsiella pneumoniae [3]
  MIC: > 64 µM
Staphylococcus aureus [16]
  MIC: 32 µM (≈ 10.8 µg/mL)
Enterococcus faecium
  MIC: 0.5 µM (≈ 0.169 µg/mL)
Escherichia coli [4]
  MIC: > 64 µM
Staphylococcus aureus [17]
  MIC: 4 µM (≈ 1.35 µg/mL)
Staphylococcus aureus [18]
  MIC: 2 µM (≈ 0.675 µg/mL)
Staphylococcus aureus [19]
  MIC: 2 µM (≈ 0.675 µg/mL)
[20]
  clearance: 1.74 mL/min/kg
Staphylococcus aureus [21]
  MIC: 2 µM (≈ 0.675 µg/mL)
[22]
  Cmax: 13400 ng/mL
clinical
  half-life: 4.4 h
Enterobacter cloacae [5]
  MIC: 16 µM
Escherichia coli [6]
  MIC: 16 µM
Staphylococcus aureus [1]
  MIC: 1 µM (≈ 0.337 µg/mL)
Streptococcus pneumoniae
  MIC: 2 µM (≈ 0.675 µg/mL)
Acinetobacter baumannii [7]
  MIC: > 64 µM
Pseudomonas aeruginosa [8]
  MIC: > 64 µM
[23]
  MIC: 2 µM (≈ 0.675 µg/mL)
Staphylococcus aureus [24]
  MIC: 2 µM (≈ 0.675 µg/mL)
[25]
  Tmax: 1.33 h
[26]
  Tmax: 0.5 h
Enterobacter cloacae [9]
  MIC: > 64 µM
Escherichia coli [10]
  MIC: 16 µM (≈ 5.4 µg/mL)
Acinetobacter baumannii [11]
  MIC: > 64 µM
[27]
  Cmax: 12700 ng/mL
Escherichia coli [12]
  MIC: > 64 µM
Pseudomonas aeruginosa [13]
  MIC: > 64 µM

## CN[C@H](CC(C)C)C(=O)N[C@H]1C(=O)N[C@@H](CC(N)=O)C(=O)N[C@H]2C(=O)N[C@H]3C(=O)N[C@H](C(=O)N[C@H](C(=O)O)c4cc(O)cc(O)c4-c4cc3ccc4O)[C@H](O)c3ccc(c(Cl)c3)Oc3cc2cc(c3O[C@@H]2O[C@H](CO)[C@@H](O)[C@H](O)[C@H]2O[C@H]2C[C@](C)(N)[C@H](O)[C@H](C)O2)Oc2ccc(cc2Cl)[C@H]1O [VANCOMYCIN]
Klebsiella pneumoniae [3]
  MIC: > 64 µM
Staphylococcus aureus [16]
  MIC: 1 µM (≈ 1.45 µg/mL)
Enterococcus faecium
  MIC: > 64 µM
Staphylococcus aureus [17]
  MIC: 1 µM (≈ 1.45 µg/mL)
Staphylococcus aureus [18]
  MIC: > 64 µM
Staphylococcus aureus [19]
  MIC: > 64 µM
Staphylococcus aureus [21]
  MIC: 1 µM (≈ 1.45 µg/mL)
Staphylococcus aureus [1]
  MIC: 1 µM (≈ 1.45 µg/mL)
Streptococcus pneumoniae
  MIC: 1 µM (≈ 1.45 µg/mL)
Acinetobacter baumannii [7]
  MIC: 32 µM (≈ 46.4 µg/mL)
Pseudomonas aeruginosa [8]
  MIC: > 64 µM
[23]
  MIC: 4 µM (≈ 5.8 µg/mL)
Staphylococcus aureus [24]
  MIC: 1 µM (≈ 1.45 µg/mL)
Enterobacter cloacae [9]
  MIC: > 64 µM
